According to ChEMBL document CHEMBL3244385, “Antitumor anthracycline antibiotics. Structure-activity and structure-cardiotoxicity relationships of rubidazone analogues” (J Med Chem, 1978):

Assays:
P388 [1] = assay: In vivo antitumor activity against mouse P388 cells allografted in BDF/CDF mouse assessed as host survival time at 2 mg/kg, ip administered on days 1 to 9 relative to control; format: functional; conditions: route intraperitoneal
How it was run: (§1)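 P-388 lymphocytic leukemia, 10⁶ cells injected ip into BDF or CDF mice on day 0; drug given ip daily on days 1-9 at the stated dose. Read-out T/C: average survival time of treated mice as percent of untreated controls. Assays run by NCI Drug Research and Development Program.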

P388 [2] = assay: In vivo antitumor activity against mouse P388 cells allografted in BDF/CDF mouse assessed as host survival time at 16 mg/kg, ip administered on days 1 to 9 relative to control; format: functional; conditions: route intraperitoneal; how it was run: as §1
Rattus norvegicus [3] = species: Rattus norvegicus; assay: Cardiotoxicity in rat ECG model; conditions: in vivo
L1210 [4] = assay: Inhibition of DNA synthesis in mouse L1210 cells; format: functional; conditions: read-out: ED50 (the source's name)
P388 [5] = assay: In vivo antitumor activity against mouse P388 cells allografted in BDF/CDF mouse assessed as host survival time at 0.125 mg/kg, ip administered on days 1 to 9 relative to control; format: functional; conditions: route intraperitoneal; how it was run: as §1
L1210 [6] = assay: Inhibition of RNA synthesis in mouse L1210 cells; format: functional; conditions: read-out: ED50 (the source's name)
P388 [7] = assay: In vivo antitumor activity against mouse P388 cells allografted in BDF/CDF mouse assessed as host survival time at 4 mg/kg, ip administered on days 1 to 9 relative to control; format: functional; conditions: route intraperitoneal; how it was run: as §1
P388 [8] = assay: In vivo antitumor activity against mouse P388 cells allografted in BDF/CDF mouse assessed as host survival time at 0.5 mg/kg, ip administered on days 1 to 9 relative to control; format: functional; conditions: route intraperitoneal; how it was run: as §1
Rattus norvegicus [9] = species: Rattus norvegicus; assay: Cardiotoxicity in rat ECG model relative to adriamycin; conditions: in vivo
P388 [10] = assay: In vivo antitumor activity against mouse P388 cells allografted in BDF/CDF mouse assessed as host survival time at 0.25 mg/kg, ip administered on days 1 to 9 relative to control; format: functional; conditions: route intraperitoneal; how it was run: as §1
[11] = Dissociation constant, pKa of Ar-COOH group of the compound; format: physicochemical
Calf thymus DNA = assay: Binding affinity to calf thymus DNA assessed as change in melting temperature at 5 uM by spectrophotometer analysis; format: nucleic-acid assay; conditions: Bos taurus
How it was run: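 Drug dissolved in Me2SO, diluted with buffer, then mixed with calf thymus DNA. Final mix: 0.01 M phosphate pH 7, 5×10^-5 M DNA, 5×10^-6 M drug, 10^-5 M EDTA, 5% Me2SO. Absorbance at 259 nm recorded every 30 s while heating at 18 °C/h. Tm is the midpoint of the corrected curve; the shift is taken against DNA alone.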

P388 [12] = assay: In vivo antitumor activity against mouse P388 cells allografted in BDF/CDF mouse assessed as host survival time at 1 mg/kg, ip administered on days 1 to 9 relative to control; format: functional; conditions: route intraperitoneal; how it was run: as §1
[13] = Partition coefficient, log P of the compound; format: physicochemical; conditions: octanol/water
P388 [14] = assay: In vivo antitumor activity against mouse P388 cells allografted in BDF/CDF mouse assessed as host survival time at 8 mg/kg, ip administered on days 1 to 9 relative to control; format: functional; conditions: route intraperitoneal; how it was run: as §1
[15] = Half life in 0.01 M phosphate buffer at 10 uM at pH 7.4 at 50 degC; format: physicochemical
How it was run: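 Drug at 1×10^-5 M in 0.01 M phosphate, pH 7.4, 50 °C, no DNA. Absorbance followed continuously for 3 h at a drug-specific wavelength (345 or 259 nm). Buffer baseline subtracted. Data fit to A = ΣA0 + c·e^(-kt), with ΣA0 the absorbance of daunorubicin plus the […], and t1/2 derived from the fit.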

SMILES	T/C (P388 [1])	T/C (P388 [2])	MCCD (Rattus norvegicus [3])	EC50 (L1210 [4])	T/C (P388 [5])	EC50 (L1210 [6])	T/C (P388 [7])	T/C (P388 [8])	Ratio (Rattus norvegicus [9])	T/C (P388 [10])	pKa [11]	ΔTm (Calf thymus DNA)	T/C (P388 [12])	logP [13]	T/C (P388 [14])	half-life at 10 µM [15]
COc1cccc2c1C(=O)c1c(O)c3c(c(O)c1C2=O)C[C@@](O)(/C(C)=N/NC(=O)c1ccc(O)cc1)C[C@@H]3O[C@H]1C[C@H](N)[C@H](O)[C@H](C)O1.Cl	160%	111%	20 mg/kg	3600 nM	115%	1900 nM	161%	157%	1.5	111%	4.52	11.5 °C	145%	0.37	181%	–
CCCCOc1ccc(C(=O)N/N=C(\C)[C@]2(O)Cc3c(O)c4c(c(O)c3[C@@H](O[C@H]3C[C@H](N)[C@H](O)[C@H](C)O3)C2)C(=O)c2c(OC)cccc2C4=O)cc1.Cl	179%	54%	>= 48 mg kg-1	3200 nM	115%	1400 nM	127%	151%	>= 3.4	143%	4.23	10.2 °C	152%	2.65	72%	–
COc1cccc2c1C(=O)c1c(O)c3c(c(O)c1C2=O)C[C@@](O)(C(=O)CO)C[C@@H]3O[C@H]1C[C@H](N)[C@H](O)[C@H](C)O1.Cl [DOXORUBICIN HYDROCHLORIDE]	149%	–	11 mg/kg	1500 nM	–	670 nM	77%	187%	1	170%	–	13.4 °C	193%	0.3	–	–
COc1cccc2c1C(=O)c1c(O)c3c(c(O)c1C2=O)C[C@@](O)(/C(CO)=N/NC(=O)c1ccccc1)C[C@@H]3O[C@H]1C[C@H](N)[C@H](O)[C@H](C)O1.Cl	154%	128%	32 mg/kg	14000 nM	103%	8800 nM	172%	126%	2.4	99%	4.19	8.9 °C	154%	0.52	201%	–
COc1cccc2c1C(=O)c1c(O)c3c(c(O)c1C2=O)C[C@@](O)(C(C)=O)C[C@@H]3O[C@H]1C[C@H](N)[C@H](O)[C@H](C)O1 [DAUNORUBICIN]	112%	–	14 mg/kg	480 nM	–	230 nM	83%	167%	1.3	152%	–	–	162%	0.82	–	–
COc1ccc(C(=O)N/N=C(\C)[C@]2(O)Cc3c(O)c4c(c(O)c3[C@@H](O[C@H]3C[C@H](N)[C@H](O)[C@H](C)O3)C2)C(=O)c2c(OC)cccc2C4=O)cc1.Cl	174%	59%	24 mg/kg	3100 nM	119%	1600 nM	211%	136%	1.8	129%	4.47	10.9 °C	158%	1.02	183%	–
CCc1ccc(C(=O)N/N=C(\C)[C@]2(O)Cc3c(O)c4c(c(O)c3[C@@H](O[C@H]3C[C@H](N)[C@H](O)[C@H](C)O3)C2)C(=O)c2c(OC)cccc2C4=O)cc1.Cl	175%	68%	20 mg/kg	2600 nM	111%	1100 nM	175%	148%	1.5	139%	4.35	10.5 °C	154%	2.06	93%	–
COc1cccc2c1C(=O)c1c(O)c3c(c(O)c1C2=O)C[C@@](O)(/C(C)=N/NC(=O)c1ccc(N(C)C)cc1)C[C@@H]3O[C@H]1C[C@H](N)[C@H](O)[C@H](C)O1.Cl	181%	89%	12 mg/kg	2600 nM	94%	2500 nM	172%	154%	0.8	111%	4.97	10.7 °C	154%	1.22	136%	9.23 h
COc1cccc2c1C(=O)c1c(O)c3c(c(O)c1C2=O)C[C@@](O)(/C(CO)=N/NC(=O)c1ccc(Cl)c(Cl)c1)C[C@@H]3O[C@H]1C[C@H](N)[C@H](O)[C@H](C)O1.Cl	154%	72%	20 mg/kg	6600 nM	116%	3600 nM	202%	143%	1.4	125%	3.62	5.3 °C	172%	1.94	109%	–
COc1cccc2c1C(=O)c1c(O)c3c(c(O)c1C2=O)C[C@@](O)(/C(C)=N/NC(=O)c1ccc(Cl)c(Cl)c1)C[C@@H]3O[C@H]1C[C@H](N)[C@H](O)[C@H](C)O1.Cl	175%	54%	40 mg/kg	2100 nM	117%	1700 nM	163%	157%	2.8	137%	3.62	11 °C	166%	2.46	81%	–
COc1cccc2c1C(=O)c1c(O)c3c(c(O)c1C2=O)C[C@@](O)(/C(C)=N/NC(=O)c1cccc([N+](=O)[O-])c1)C[C@@H]3O[C@H]1C[C@H](N)[C@H](O)[C@H](C)O1.Cl	172%	72%	32 mg/kg	3200 nM	125%	2300 nM	190%	130%	2.3	130%	3.46	10.5 °C	146%	0.76	202%	–
COc1cccc2c1C(=O)c1c(O)c3c(c(O)c1C2=O)C[C@@](O)(/C(C)=N/NC(=O)c1ccc(-c2ccccc2)cc1)C[C@@H]3O[C@H]1C[C@H](N)[C@H](O)[C@H](C)O1.Cl	163%	63%	40 mg/kg	1900 nM	107%	1000 nM	190%	138%	2.8	134%	3.97	10.3 °C	157%	3	98%	–
COc1cccc2c1C(=O)c1c(O)c3c(c(O)c1C2=O)C[C@@](O)(/C(C)=N/NC(=O)c1ccccc1)C[C@@H]3O[C@H]1C[C@H](N)[C@H](O)[C@H](C)O1.Cl [ZORUBICIN HYDROCHLORIDE]	170%	112%	24 mg/kg	2200 nM	–	1200 nM	192%	140%	1.8	133%	4.19	11.7 °C	152%	1.04	164%	5.4 h
